# Experimental data taken from ChEMBL document CHEMBL2390852, “Anti-influenza active and low toxic N-phenyl-substituted β-amidoamidines structurally related to natural antibiotic amidinomycin” (Bioorg Med Chem Lett, 2013).
# The source made the active and inactive calls. The rule behind the calls is not given here.
# What was measured:
# H3N2 subtype [1] = assay: Antiviral activity against Influenza A virus (A/Aichi/2/1968(H3N2))-infected in Balb/c mouse at 0.1 LD50/dose, sc for 5 times measured after 7 to 14 days; format: functional, organism-based
# How it was run: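 Balb/c mice of both sexes, 10 per group, were infected intranasally with mouse-adapted virus. […] Vehicle controls received the same schedule. Survivors were counted on days 7 and 14.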
# Influenza A virus [2] = assay: Antiviral activity against influenza A virus A/St. Petersburg/34/72 (H3N2) infected in dog MDCK cells using chicken erythrocytes by hemadsorption assay; format: functional, organism-based
# How it was run: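 Hemadsorption of chicken erythrocytes was used alongside the CPE read-out on infected MDCK cells after 48 h compound incubation at 37 °C in 5% CO2. The results of the two assays were averaged.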
# [3] = test system: influenza A virus A/St. Petersburg/34/72 (H3N2); assay: Therapeutic index, ratio of CC50 for dog MDCK cells to EC50 for 100 infective dose of influenza A virus A/St. Petersburg/34/72 (H3N2; format: cell-based; details: read-out: Ratio CC50/EC50
# [4] = test system: influenza A virus A/St. Petersburg/34/72 (H3N2); assay: Therapeutic index, ratio of CC50 for dog MDCK cells to EC50 for 1 infective dose of influenza A virus A/St. Petersburg/34/72 (H3N2); format: cell-based; details: read-out: Ratio CC50/EC50
# [5] = Cytotoxicity against dog MDCK cells after 48 hrs by MTT assay; format: cell-based, Canis lupus familiaris
# How it was run: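 MDCK cells were incubated with compound at various concentrations for 48 h. CC50 is the concentration causing 50% reduction of cell viability. Values are means of 2–4 separate experiments.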
# Influenza A virus [6] = assay: Antiviral activity against 100 infective dose of influenza A virus A/St. Petersburg/34/72 (H3N2) infected in dog MDCK cells assessed as virus-induced cytopathic effect after 48 hrs; format: functional, organism-based
# How it was run: (§1)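 MDCK cells in maintenance medium were infected with 1 infective dose or 100 doses, where 1 dose induced 50 3% cell death under standard conditions. Cells were incubated with compound at various concentrations for 48 h at 37 °C in 5% CO2. CPE was scored against cell and virus controls, and EC50 is the concentration giving 50% inhibition of CPE. Values are means of 2–4 separate experiments.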
# Influenza A virus [7] = assay: Antiviral activity against 1 infective dose of influenza A virus A/St. Petersburg/34/72 (H3N2) infected in dog MDCK cells assessed as virus-induced cytopathic effect after 48 hrs; format: functional, organism-based; how it was run: as §1
# H3N2 subtype [8] = assay: Antiviral activity against Influenza A virus (A/Aichi/2/1968(H3N2))-infected in Balb/c mouse at </= 100 mg/kg, sc after 7 to 14 days; format: functional, organism-based; design: dose 100 mg/kg
# [9] = Acute toxicity in sc dosed Balb/c mouse after 5 days; format: organism-based; details: in vivo
# How it was run: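 Male Balb/c mice, four per group, given single SC doses rising from 1000 to 4000 mg/kg in 500 mg/kg steps, in saline/DMSO 4:1 (200 µL total). LD50 was taken as the dose giving 50% mortality, with toxicity estimated in a 5 days test.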
# Mus musculus [10] = assay: Sub-acute toxicity in Balb/c mouse assessed as change in body weight at 300 mg/kg, sc administered for 6 days measured on day 10; format: organism-based; design: dose 300 mg/kg, route subcutaneous; details: in vivo, 144 h
# How it was run: (§2)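 Four mice, two of each sex, were given 300 mg/kg SC daily for 6 days. Behaviour and body weight were assessed at day 10.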
# Mus musculus [11] = assay: Sub-acute toxicity in Balb/c mouse assessed as behavioural change at 300 mg/kg, sc administered for 6 days measured on day 10; format: organism-based; design: dose 300 mg/kg, route subcutaneous; details: in vivo, 144 h; how it was run: as §2
# Mus musculus [12] = assay: Sub-acute toxicity in Balb/c mouse assessed as survival at 1000 mg/kg, sc after 10 days; format: organism-based; design: dose 1000 mg/kg, route subcutaneous; details: in vivo, 240 h
# How it was run: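 Four male Balb/c mice each received a single SC dose of 1000 mg/kg in saline/DMSO 4:1. Survival was followed for at least 10 days.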
Compound,Activity (H3N2 subtype [1]),Activity (Influenza A virus [2]),selectivity ratio [3],selectivity ratio [4],CC50 at 48 h [5] [µM],EC50 (Influenza A virus [6]) [µM],EC50 (Influenza A virus [7]) [µM],Activity (H3N2 subtype [8]),LD50 at 120 h [9] [mg/kg],Activity (Mus musculus [10]),Activity (Mus musculus [11]),Activity (Mus musculus [12])
CCCCCCCCCCC(=O)N(CC(C)/C(=N\c1ccccc1)Nc1ccccc1)c1ccccc1.Cl (racemic),Active,Active,128,514,936,7.3,1.82,inactive,3500,,,
CCCCCCCCCCCCC(=O)N(CC(C)/C(=N\c1ccccc1)Nc1ccccc1)c1ccccc1.Cl (racemic),Active,,32,128,890,27.8,6.95,inactive,4000,,,
CCCCCCCCCCCCCCCCCC(=O)N(CC(C)/C(=N\c1ccccc1)Nc1ccccc1)c1ccccc1 (racemic),,,17,80,1240,72,15.6,,,,,
CC(CNc1ccccc1)/C(=N\c1ccccc1)Nc1ccccc1 (racemic),,,,,85,≥ 200,≥ 200,,,,,
CC(CN(C(=O)c1ccccc1)c1ccccc1)/C(=N\c1ccccc1)Nc1ccccc1 (racemic),,,,< 2.85,286,≥ 200,> 100,,,,,
CC(=O)N(CC(C)/C(=N\c1ccccc1)Nc1ccccc1)c1ccccc1 (racemic),,,,2.25,153,≥ 200,68,,,,,
CCCC(=O)N(CC(C)/C(=N\c1ccccc1)Nc1ccccc1)c1ccccc1 (racemic),,,2.2,9,216,98,24,,,,,
CCCCCCCCC(=O)N(CC(C)/C(=N\c1ccccc1)Nc1ccccc1)c1ccccc1.Cl (racemic),Active,Active,125,260,247,1.98,0.95,inactive,3000,Non-toxic,Non-toxic,Non-toxic
"N=C(N)CCNC(=O)[C@@H]1CC[C@H](N)C1 [(1R,3S)-AMIDINOMYCIN]",,,,,,,,,10,,,
CC(N)C12CC3CC(CC(C3)C1)C2 (stereo not drawn) [RIMANTADINE],,,32,256,1400,43.5,5.45,Active,175,,,
